Bioassay records deposited in PubChem by Johns Hopkins Ion Channel Center.
Hits are enriched below; roughly 3.7% of the tested compounds scored in any of these assays.
KCNQ1 act: human KCNQ1 channel potentiation or activation; P51787; actives 0.35% (n = 310,000); CHO-K1 KCNQ1, thallium flux FluxOR fluorescence; active compounds read high; B-score at 10 µM;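 active = fluorescence ratio B-score, a plate-corrected score, at least three library SD, with initial intensity B-score within 5 SD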
Target sequence (P51787 whole entry, looked up): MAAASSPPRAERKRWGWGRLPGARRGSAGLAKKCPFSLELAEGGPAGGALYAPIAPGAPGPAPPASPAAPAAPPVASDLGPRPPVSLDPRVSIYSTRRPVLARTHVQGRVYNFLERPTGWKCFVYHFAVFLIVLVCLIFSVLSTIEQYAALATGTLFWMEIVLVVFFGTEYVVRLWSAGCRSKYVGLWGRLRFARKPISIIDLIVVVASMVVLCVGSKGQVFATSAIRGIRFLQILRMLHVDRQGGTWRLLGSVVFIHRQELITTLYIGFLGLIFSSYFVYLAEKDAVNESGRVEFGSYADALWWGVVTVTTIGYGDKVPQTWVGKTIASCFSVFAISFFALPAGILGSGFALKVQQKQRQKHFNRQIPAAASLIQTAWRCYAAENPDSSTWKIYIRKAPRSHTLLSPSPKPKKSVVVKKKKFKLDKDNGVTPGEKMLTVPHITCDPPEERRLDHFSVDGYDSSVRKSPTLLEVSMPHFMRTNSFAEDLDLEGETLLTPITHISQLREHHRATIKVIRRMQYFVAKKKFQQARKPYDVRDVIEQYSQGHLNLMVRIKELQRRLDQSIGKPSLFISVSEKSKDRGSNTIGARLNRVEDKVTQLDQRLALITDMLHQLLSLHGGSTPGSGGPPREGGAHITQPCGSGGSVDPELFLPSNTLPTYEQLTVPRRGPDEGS
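Doses: Single concentration per compound, DMSO matched to controls | Test system: KCNQ1-transfected CHO-K1 cells | Timing: 90 min dye loading and 20 min compound exposure, both at room temperature | Measured by: Kinetic FluxOR thallium fluorescence, 10-s 1-Hz baseline, 110-s post-stimulus read | Medium: Assay buffer with matched DMSO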
Kir21 inh: blocks the mouse Kir2.1 inward-rectifier potassium channel; P35561; HEK293-Kir2.1, FluxOR thallium flux fluorescence; active compounds read low; B-score at 10 µM; actives 0.85% (n = 310,000); AID 1672;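 active = fluorescence ratio B-score at or below minus 3 SD of library scores, with starting-brightness B-score within 2 SD, cut at about -4.2 in these data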;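 also: channel flux triggered by added potassium and thallium sulfate stimulus; B-score of peak minus minimum fluorescence over baseline after thallium stimulus; more negative B-score means stronger Kir2.1 block with less thallium influx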
hERG rescue: hERG (human) protection from proarrhythmic block; actives 0.51% (n = 310,000); CHO-hERG, FluxOR thallium flux, dofetilide IC70 present; activation (rescue from dofetilide block), less the hit threshold, % at 10 µM; AID 1511;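 active = activation above the mean of controls blocked by dofetilide plus 5 SD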;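 also: thallium influx through hERG after potassium depolarization seen as dye fluorescence rise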
KCNK9 inh: inhibitors of human KCNK9 two-pore domain potassium channel. Q9NPC2. actives 1.2% (n = 310,000). HEK293 KCNK9, FluxOR thallium flux fluorescence; active compounds read low. B-score at 10 µM;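 active = ratio B-score over 3 SD below the library mean, with starting fluorescence within 5 SD of its mean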;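 also: negative B-score means less thallium flux so channel inhibition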
KCNQ1 block: inhibitors of human KCNQ1 potassium channel; CHO-K1 KCNQ1, FluxOR thallium flux fluorescence; active compounds read high; B-score at 10 µM; actives 1.3% (n = 310,000); AID 2642;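 active = compounds whose thallium flux B-score, printed positive for inhibition, exceeds three library SD while starting fluorescence stays within three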;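 also: channel opened by potassium depolarization with thallium stimulus after 20 min compound exposure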
KCNK3 block: human KCNK3 channel inhibition, primary screen; O14649; CHO-KCNK3 thallium flux, FluxOR fluorescence; active compounds read low; B-score at 10 µM; actives 0.84% (n = 340,000);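 active = B-score under library mean minus 4 SD, starting fluorescence ratio at most library mean plus 5 SD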;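 also: more negative B-score means stronger inhibition of thallium flux through KCNK3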
KCNK9 inh conf: human KCNK9 inhibitor confirmation. actives 43% (n = 4,900). AID 492992. shares compounds with KCNK9 inh. inhibition, % at 10 µM. HEK293 KCNK9 cells, FluxOR thallium flux fluorescence;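 active = thallium signal inhibited by more than 5 SD of the compound-free buffer control wells, on both duplicate plates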;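 also: 0% = assay buffer control wells without compound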
Kir2-1 spec: tests whether KCNK9 modulators also affect mouse Kir2.1; shares compounds with KCNK9 inh; Kir2.1 cells, FluxOR thallium flux fluorescence; inhibition, % at 10 µM; actives 4% (n = 4,900); AID 492993;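 active = thallium signal drop more than 5 SD beyond the mean of the no-compound control wells, seen in both duplicate plates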;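 also: signal is fluorescence rise after thallium addition divided by baseline fluorescence; plate controls were assay buffer only for no effect and full block by chlorpromazine control for full effect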
KCNK9 uninduced: second check of KCNK9 modulator effects in non-induced HEK293 cells; shares compounds with KCNK9 inh; FluxOR thallium flux; inhibition, % at 10 µM; actives 40% (n = 4,900); AID 492997;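 active = thallium signal drop beyond 5 SD of the untreated control mean, on both duplicate plates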;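 also: plate controls were buffer only IC0 wells for no effect and SID17386958 at its maximal inhibitory level for full effect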
* marks the source's active call; other numbers are inactive results.

CCOC(=O)c1ccc(NCC(O)COc2ccccc2)cc1 (stereo not drawn) was read as KCNQ1 act inactive, Kir21 inh 0.02, hERG rescue -9, KCNK9 inh inactive, KCNQ1 block inactive and KCNK3 block inactive.
O=C(COC(=O)Cn1cnc2ccccc2c1=O)Nc1ccccc1OC(F)F was read as KCNK3 block inactive.
`NNc1nc(-c2ccccc2)c2ccccc2n1` gave KCNQ1 act inactive, Kir21 inh -0.96, hERG rescue -22, KCNK9 inh inactive, KCNQ1 block inactive and KCNK3 block inactive.
CC(C)Nc1nc(Oc2cccc(Cl)c2Cl)cc(C(F)(F)F)n1 was read as KCNQ1 act inactive, Kir21 inh 0.45, hERG rescue -16, KCNK9 inh inactive, KCNQ1 block inactive and KCNK3 block inactive.
`CCOC(=O)C1(CCc2ccccc2)CCN(Cc2cc(OC)c(OC)cc2OC)CC1` gave KCNQ1 act inactive, Kir21 inh -0.52, hERG rescue -14, KCNK9 inh inactive, KCNQ1 block inactive, KCNK3 block inactive, KCNK9 inh conf inactive, Kir2-1 spec inactive and KCNK9 uninduced inactive.
CC(Sc1cccc(C(F)(F)F)c1)C(=O)NC(N)=O (stereo not drawn) was read as KCNQ1 act inactive, Kir21 inh 0.42, hERG rescue -9, KCNK9 inh inactive, KCNQ1 block inactive and KCNK3 block inactive.
Screening COc1ccc(CC(=O)Nc2ccncc2Cl)cc1 returned KCNQ1 act inactive, Kir21 inh -0.32, hERG rescue -9, KCNK9 inh inactive, KCNQ1 block inactive and KCNK3 block inactive.
Screening COc1ccc(NC(C#N)c2ccccc2OCc2ccccc2)cc1 (stereo not drawn) returned KCNQ1 act inactive, Kir21 inh 0.28, hERG rescue -7, KCNK9 inh -8.3*, KCNQ1 block inactive, KCNK3 block inactive, KCNK9 inh conf inactive, Kir2-1 spec inactive and KCNK9 uninduced 24%*.
Screening CCCCN(CC)C(=O)CSc1nc2ccccc2c(=O)n1CC1COc2ccccc2O1 (stereo not drawn) returned KCNQ1 act inactive, Kir21 inh 1.4, hERG rescue -18, KCNK9 inh inactive, KCNQ1 block inactive, KCNK3 block inactive, KCNK9 inh conf inactive, Kir2-1 spec inactive and KCNK9 uninduced inactive.
Screening Cc1ccc2c(c1)N(C(=O)CCC(=O)N1CCN(c3cccc(C)c3C)CC1)CCO2 returned KCNQ1 act inactive, Kir21 inh 0.83, hERG rescue -14, KCNK9 inh inactive, KCNQ1 block inactive, KCNK3 block inactive, KCNK9 inh conf inactive, Kir2-1 spec inactive and KCNK9 uninduced inactive.
For COc1ccc(OC)c(NC(=O)CSc2nc3scc(C)c3c(=O)[nH]2)c1 the results were KCNQ1 act inactive, Kir21 inh 2.1, hERG rescue -1, KCNK9 inh inactive, KCNQ1 block inactive and KCNK3 block inactive.
`Cc1c(C(=O)N(C)C2CCCCC2)sc2ncnc(N3CCN(c4ccccc4F)CC3)c12` gave KCNQ1 act inactive, Kir21 inh -0.42, hERG rescue -7, KCNK9 inh inactive, KCNQ1 block inactive and KCNK3 block inactive.
COc1ccccc1C/C(N)=N/OC(=O)COc1cccc(C)c1C was read as KCNQ1 act inactive, Kir21 inh 0.27, hERG rescue -2, KCNK9 inh inactive, KCNQ1 block inactive, KCNK3 block inactive, KCNK9 inh conf inactive, Kir2-1 spec inactive and KCNK9 uninduced inactive.
Screening CC(C)(C)c1cc(C(=O)NNC(=O)Nc2ccccc2)n(Cc2ccccc2)n1 returned KCNQ1 act inactive, Kir21 inh 1.3, hERG rescue -8, KCNK9 inh inactive, KCNQ1 block inactive and KCNK3 block inactive.
Cc1cc(OCc2cccc(Cl)c2)c(C)cc1CN1CCOCC1 was read as KCNQ1 act inactive, Kir21 inh -1.4, hERG rescue -18, KCNK9 inh -14*, KCNQ1 block inactive, KCNK3 block inactive, KCNK9 inh conf 52%*, Kir2-1 spec inactive and KCNK9 uninduced 32%*.
CN(C(=O)COC(=O)CCc1c[nH]c2ccccc12)C(c1ccccc1)c1ccccc1 was read as KCNQ1 act inactive, Kir21 inh 0, hERG rescue -12, KCNK9 inh -9.5*, KCNQ1 block inactive, KCNK3 block inactive, KCNK9 inh conf 44%*, Kir2-1 spec inactive and KCNK9 uninduced 28%*.
For c1ccc(C2CCCN(Cc3nc(CC4CC4)no3)CC2)cc1 (stereo not drawn) the results were KCNQ1 act inactive, Kir21 inh 1.9, hERG rescue -12, KCNK9 inh inactive, KCNQ1 block inactive, KCNK3 block inactive, KCNK9 inh conf inactive, Kir2-1 spec inactive and KCNK9 uninduced inactive.
`COc1ccccc1/C=C/C=N/n1c(-c2ccc(Cl)cc2)n[nH]c1=S` gave KCNQ1 act inactive, Kir21 inh 0.04, hERG rescue -6, KCNK9 inh inactive, KCNQ1 block inactive, KCNK3 block inactive, KCNK9 inh conf inactive, Kir2-1 spec inactive and KCNK9 uninduced inactive.
CCCn1ncc(CN2CCCC(C(=O)c3cccc(OC(C)C)c3)C2)c1C (stereo not drawn) was read as KCNQ1 act inactive, Kir21 inh -1.2, hERG rescue -9, KCNK9 inh inactive, KCNQ1 block inactive and KCNK3 block inactive.
`O=C(Cc1ccc(Cl)cc1)Nc1ccccc1N1CCN(C(=O)c2ccccc2)CC1` gave KCNQ1 act inactive, Kir21 inh -1, hERG rescue -7, KCNK9 inh inactive, KCNQ1 block inactive and KCNK3 block inactive.
CCOC(=O)C1CCN(Cc2cc(=O)oc3c(C)c(C)ccc23)CC1 was read as KCNQ1 act inactive, Kir21 inh -1.1, hERG rescue -7, KCNK9 inh inactive, KCNQ1 block inactive, KCNK3 block inactive, KCNK9 inh conf inactive, Kir2-1 spec inactive and KCNK9 uninduced inactive.
`CCCN(CCC)C(=O)Cn1c(=O)c2ccccc2n2c(=S)sc(-c3ccccc3C)c12` gave KCNQ1 act inactive, Kir21 inh 0.55, hERG rescue -1, KCNK9 inh inactive, KCNQ1 block inactive, KCNK3 block inactive, KCNK9 inh conf inactive, Kir2-1 spec inactive and KCNK9 uninduced inactive.
